Source: ChEMBL document CHEMBL3739336, “Identification of dual PPARα/γ agonists and their effects on lipid metabolism” (Bioorg Med Chem, 2015)
The source made the active and inactive calls. No cut-off for these calls is given here.

How the values were obtained:
[1] = target: Peroxisome proliferator-activated receptor (Homo sapiens) (UniProt P37231+Q07869+Q03181); assay: Agonist activity at PPAR in human THP1 cells assessed as induction of ABCG1 expression at 20 uM after 24 hrs by Western blot analysis relative to control; type: cell-based; conditions: THP-1
in vitro = conditions: human, HEK293 cells
[2] = target: T1, Peroxisome proliferator-activated receptor alpha (Homo sapiens) (UniProt Q07869); assay: Agonist activity at PPARalpha in human HuH7 cells assessed as increase of fatty acid oxidation by measuring CO2 production using […] at 20 uM after 18 hrs by scintillation counting; type: cell-based; conditions: Huh-7
T1 sequence (whole entry): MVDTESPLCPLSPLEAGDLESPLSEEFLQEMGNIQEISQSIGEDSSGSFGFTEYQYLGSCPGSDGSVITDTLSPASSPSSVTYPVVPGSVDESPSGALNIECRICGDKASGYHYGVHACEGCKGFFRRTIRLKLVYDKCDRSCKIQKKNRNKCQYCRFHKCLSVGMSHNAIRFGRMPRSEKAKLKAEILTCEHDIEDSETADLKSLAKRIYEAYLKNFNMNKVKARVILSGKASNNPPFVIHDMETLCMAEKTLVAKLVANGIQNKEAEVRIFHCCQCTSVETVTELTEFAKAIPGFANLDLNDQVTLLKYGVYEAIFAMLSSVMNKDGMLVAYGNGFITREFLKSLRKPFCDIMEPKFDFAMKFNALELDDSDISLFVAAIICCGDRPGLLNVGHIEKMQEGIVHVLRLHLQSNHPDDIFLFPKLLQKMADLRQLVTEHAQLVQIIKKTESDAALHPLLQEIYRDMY

[3] = target: T2, Peroxisome proliferator-activated receptor gamma (Mus musculus) (UniProt P37238); assay: Agonist activity at PPARgamma in mouse 3T3-L1 cells assessed as increase of triacylglycerol accumulation at 20 uM after 18 hrs by ORO staining; type: cell-based
T2 sequence (whole entry): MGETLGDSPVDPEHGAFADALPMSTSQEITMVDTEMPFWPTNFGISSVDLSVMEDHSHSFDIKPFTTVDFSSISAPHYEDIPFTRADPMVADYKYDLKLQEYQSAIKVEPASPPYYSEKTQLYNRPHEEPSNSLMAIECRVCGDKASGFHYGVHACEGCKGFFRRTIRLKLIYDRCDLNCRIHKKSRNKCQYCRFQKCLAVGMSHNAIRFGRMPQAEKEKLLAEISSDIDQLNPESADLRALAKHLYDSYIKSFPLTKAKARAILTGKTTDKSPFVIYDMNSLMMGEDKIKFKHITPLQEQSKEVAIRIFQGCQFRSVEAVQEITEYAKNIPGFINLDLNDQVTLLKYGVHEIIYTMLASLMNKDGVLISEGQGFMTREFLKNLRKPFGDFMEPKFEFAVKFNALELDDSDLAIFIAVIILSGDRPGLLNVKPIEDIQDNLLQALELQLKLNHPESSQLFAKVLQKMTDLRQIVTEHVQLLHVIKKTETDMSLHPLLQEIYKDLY
Method in brief: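 Differentiated 3T3-L1 adipocytes on coverslips, treated for 18 h (overnight) with 20 μM or 25 μM. Cells fixed in 4% PFA, rinsed in 60% isopropanol, stained 10 min with Oil Red O (0.5% stock diluted 6/4 in water), then imaged by microscopy for neutral lipid.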

[4] = target: T1, Peroxisome proliferator-activated receptor alpha (Homo sapiens); assay: Agonist activity at PPARalpha in human HuH7 cells assessed as increase of CPT1alpha expression at 20 uM by Western blotting relative to control; type: cell-based; conditions: Huh-7
Method in brief: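 HuH7 hepatoma cells (DMEM/F-12, 10% FCS) incubated overnight ± 20 μM. Whole-cell lysates run on 12% SDS-PAGE and immunoblotted for CPT1α with HRP secondary and ECL. Band intensity normalised to actin; mean ± SEM, n = 3.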

Chain of Peroxisome proliferator-activated receptor (Homo sapiens) (P37231 whole entry, looked up, one chain of several): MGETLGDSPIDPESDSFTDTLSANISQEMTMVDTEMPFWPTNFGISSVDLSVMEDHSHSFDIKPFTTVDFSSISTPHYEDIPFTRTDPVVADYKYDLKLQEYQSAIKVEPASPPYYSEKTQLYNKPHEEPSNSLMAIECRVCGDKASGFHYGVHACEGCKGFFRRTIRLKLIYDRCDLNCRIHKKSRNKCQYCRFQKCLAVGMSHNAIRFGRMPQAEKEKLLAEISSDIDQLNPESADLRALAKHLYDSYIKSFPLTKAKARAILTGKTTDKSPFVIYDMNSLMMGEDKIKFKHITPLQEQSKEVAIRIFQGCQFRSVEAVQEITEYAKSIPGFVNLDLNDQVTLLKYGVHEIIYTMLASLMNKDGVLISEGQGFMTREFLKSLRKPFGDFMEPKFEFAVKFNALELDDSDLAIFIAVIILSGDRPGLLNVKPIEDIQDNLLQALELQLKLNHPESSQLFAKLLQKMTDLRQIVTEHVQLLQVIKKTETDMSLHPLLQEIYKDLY
Chain of Peroxisome proliferator-activated receptor (Homo sapiens) (Q03181 whole entry, looked up, one chain of several): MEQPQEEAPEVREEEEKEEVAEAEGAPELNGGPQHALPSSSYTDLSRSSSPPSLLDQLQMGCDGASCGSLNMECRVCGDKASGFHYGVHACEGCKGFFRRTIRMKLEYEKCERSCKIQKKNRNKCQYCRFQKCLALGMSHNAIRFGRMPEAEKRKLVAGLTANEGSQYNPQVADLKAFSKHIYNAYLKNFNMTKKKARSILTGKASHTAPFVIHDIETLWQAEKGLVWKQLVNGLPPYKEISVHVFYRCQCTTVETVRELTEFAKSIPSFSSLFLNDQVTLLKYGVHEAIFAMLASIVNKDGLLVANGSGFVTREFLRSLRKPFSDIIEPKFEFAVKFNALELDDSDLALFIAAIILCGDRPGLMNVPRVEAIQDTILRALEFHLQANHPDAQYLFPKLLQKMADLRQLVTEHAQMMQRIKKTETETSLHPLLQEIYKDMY

Activity [1] | inhibition at 100 µM (in vitro) [%] | Activity [2] | fold change (FC) [1] | Structure (SMILES) | other results
 | < 5 |  |  | CN(CCOc1ccc(CC2SC(=O)NC2=O)cc1)c1ccccn1 (stereo not given) [ROSIGLITAZONE] | 
inactive |  |  |  | CCOc1ccc2c(=O)c(-c3ccccc3)coc2c1C | 

More lines, now with the values behind:

Structure (SMILES) | Activity [1] | inhibition at 100 µM (in vitro) [%] | Activity [2] | fold change (FC) [1] | other results
COc1ccc2c(=O)c(-c3ccccc3)coc2c1C | inactive |  |  |  | 
Cc1cccc(Nc2cc(Cl)nc(SCC(=O)O)n2)c1C [PIRINIXIC ACID] |  | < 5 | Active |  | 
Cn1c(Cc2ccccc2)nn(CN2CCC(c3ccccc3)CC2)c1=S |  |  |  | 3 | 
CCN(CC)c1ccc(NC(=O)c2ccccc2OCC(=O)N2CCc3ccccc32)cc1 |  |  | Active | 3 | Activity [3]: 20%; fold change (FC) [4]: > 2
